pKi: −log10 of the molar value. Activity calls are given as the source filed them. No cut-off for these calls is given here.
Experiments:
[1] = Inhibition baboon liver mitochondrial MAOB; design: species or system Papio hamadryas
Method in brief: (§1)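 Mitochondrial fraction from baboon liver was used as the enzyme source, without MAO-A inactivation. Incubations were run in 100 mM sodium phosphate, pH 7.4, with 0.15 mg protein/mL, MMTP at four levels (30–120 μM), three inhibitor levels, and 4% DMSO final, for 15 min at 37 °C. Reactions were stopped with perchloric acid. MMDP⁺ was read at 420 nm, and Lineweaver-Burk plots were constructed.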

Papio hamadryas = species: Papio hamadryas; assay: Inhibition baboon liver mitochondrial MAOB upto 50 uM; method in brief: as §1

pKi [1]	Activity (Papio hamadryas)	SMILES
4.95	–	Cn1c(=O)c2c(nc(/C=C/c3ccsc3)n2C)n(C)c1=O
4.83	–	Cn1c(/C=C/c2ccc(F)cc2)nc2ccccc21
2.91	–	Cc1nc2ccccc2[nH]1
7.44	–	Cn1c(=O)c2c(nc(/C=C/c3ccc(Cl)c(Cl)c3)n2C)n(C)c1=O
6.37	–	Cn1c(/C=C/c2ccc(C(F)(F)F)cc2)nc2ccccc21
5.80	–	Cn1c(=O)c2c(nc(/C=C/c3cccs3)n2C)n(C)c1=O
4.40	–	Cn1c(=O)c2c(nc3c4ccccc4ncn32)n(C)c1=O
6.62	–	Cn1c(=O)c2c(nc(/C=C/c3cc(C(F)(F)F)cc(C(F)(F)F)c3)n2C)n(C)c1=O
4.73	–	Cn1c(/C=C/c2ccccc2)nc2ccccc21
5.60	–	Cn1c(/C=C/c2ccc(Br)cc2)nc2ccccc21
5.55	–	Cn1c(/C=C/c2ccc(Cl)cc2)nc2ccccc21
2.68	–	Cn1cnc2ccccc21
5.24	–	COc1ccc(/C=C/c2nc3ccccc3n2C)cc1
5.49	–	Cc1ccc(/C=C/c2nc3ccccc3n2C)cc1
–	inactive	CCn1c(=O)c2c(nc3c4ccccc4ncn32)n(CC)c1=O
7.07	–	Cn1c(=O)c2c(nc(/C=C/c3cccc(Br)c3)n2C)n(C)c1=O
4.40	–	Cn1c(=O)c2c(nc(/C=C/c3ccco3)n2C)n(C)c1=O

Reference: ChEMBL document CHEMBL1143048, “Inhibition of monoamine oxidase B by selected benzimidazole and caffeine analogues” (Bioorg Med Chem, 2007)
